Results on six molecules are retold here after paper PMC8327618 (Journal of the American Chemical Society, 2021).

Data set [1] is described as follows: Spectroscopic characterization in 0.1 M NaOH. The note with it: in 0.1M NaOH(aq); for ε: at max absorption; for Φfl: relative to fluorescein. The format is physicochemical.
Data set [2] is described as follows: pH titration of absorbance. The format is physicochemical. Conditions: for phenolic pKa (transition to the dianion): absorbance at λmax vs pH, 10 mM buffers, 150 mM NaCl, 2 μM dye. In short, it runs like this: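 Dichlorofluorescein dyes at 2 μM in 10 mM buffered solutions containing 150 mM NaCl, spanning pH 2.4 to 9.8 (intermediate steps 3.1–9.2); absorbance spectra recorded and normalized. Normalized absorbance at λmax plotted against pH and fitted to sigmoidal dose-response curves to obtain pKa; n = 3 independent determinations, error as ± SEM.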

In a further data set the test system is HEK293T (HEK) cells. The data set is described as follows: Cell permeability by fluorescence microscopy. Conditions: 500 nM, 20 min, 37 °C. It is filed as cell-based. The essentials:
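HEK293T cells incubated with 500 nM test compound (free acid or acetoxymethyl ester forms) for 20 min at 37 °C, washed once with HBSS, then imaged by widefield fluorescence and DIC microscopy to assess uptake.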

A short description of data set [3]: MTT reduction assay, cellular toxicity. The format is cell-based.

Turning to “2’,7’-dichloro-3-carboxyfluorescein [2’,7’-dichloro-3-carboxy-fluorescein, reference compound]”, the λmax in data set [1] was 502 nm.

As to “2’,7’-dichloro-3-phosphonofluorescein [compound 4]”, in data set [1], the λem stood at 517 nm, the λmax is 498 nm, the ε was 88,000 M^−1cm^−1 and the Φfl is 0.90. Also, the “pKa of trianion formation (phosphonate, hypsochromic shift)” value in data set [2] (quantification of 5 nm hypsochromic shift with increasing pH) stood at 7.8. For the same molecule, the “uptake into cells / cell permeability” value in the data set on HEK293T (HEK) cells is on record as “no uptake”. Moreover, the cellular toxicity entry in data set [3] is “very low cellular toxicity”.

As for “2’,7’-dichloro-3-sulfonofluorescein [sF.Cl, reference compound]”, in data set [1], the λem came out at 526 nm, the λmax turned out to be 509 nm, the ε is 87,000 M^−1cm^−1 and the Φfl is on record as 0.89.

For the molecule “2’,7’-difluoro-3-phosphonofluorescein [compound 5]”, in data set [1], the λem is listed as 508 nm, the λmax was 488 nm, the ε was 84,000 M^−1cm^−1 and the Φfl came to 0.94. In addition, the “phenolic pKa (transition to the dianion)” value in data set [2] came out at 4.8.

Consider `O=c1ccc2c(-c3ccccc3P(=O)(O)O)c3ccc(O)cc3oc-2c1` [compound 6, 3-phosphonofluorescein], for which, in data set [1], the λem is 508 nm, the λmax was found to be 487 nm, the ε is given as 75,000 M^−1cm^−1 and the Φfl was 0.99. The “phenolic pKa (transition to the dianion)” value in data set [2] is 6.4.

Consider `O=C1OC2(c3ccc(O)cc3Oc3cc(O)ccc32)c2ccccc21` [fluorescein, reference compound], for which, in data set [1], the λem is 514 nm, the λmax is recorded as 491 nm, the ε is given as 88,000 M^−1cm^−1 and the Φfl worked out at 0.92.
